From ChEMBL document CHEMBL1156448, “Identification of an efficacy switch region in the ghrelin receptor responsible for interchange between agonism and inverse agonism” (J Biol Chem, 2007)

Legend:
[1] = target: T1, Growth hormone secretagogue receptor type 1 (Homo sapiens, UniProt Q92847, F119S); assay: Agonist activity at human ghrelin receptor Phe3:04Ser(phe119) mutant expressed in african green monkey COS7 cells assessed as stimulation of constitutively stimulated inositol phosphate accumulation
[2] = target: T2, Growth hormone secretagogue receptor type 1 (Homo sapiens, UniProt Q92847); assay: Inverse agonist activity at human wild type ghrelin receptor expressed in african green monkey COS7 cells assessed as inhibition of constitutively stimulated inositol phosphate accumulation; type: functional, cell-based, COS-7
Outline: (§1)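 COS-7 cells transiently transfected (calcium phosphate with chloroquine; receptor cDNA 20 μg/75 cm2, the amount giving maximal basal signaling), labelled one day later for 24 h with 5 μCi myo-[3H]inositol. Preincubated in HEPES buffer pH 7.4 with 10 mm LiCl, 30 min at 37 °C, then exposed to various peptide concentrations, 45 min at 37 °C. Inositol phosphates recovered on anion-exchange resin; duplicates; EC50 by nonlinear regression.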
Target sequence in this assay (Q92847 whole entry): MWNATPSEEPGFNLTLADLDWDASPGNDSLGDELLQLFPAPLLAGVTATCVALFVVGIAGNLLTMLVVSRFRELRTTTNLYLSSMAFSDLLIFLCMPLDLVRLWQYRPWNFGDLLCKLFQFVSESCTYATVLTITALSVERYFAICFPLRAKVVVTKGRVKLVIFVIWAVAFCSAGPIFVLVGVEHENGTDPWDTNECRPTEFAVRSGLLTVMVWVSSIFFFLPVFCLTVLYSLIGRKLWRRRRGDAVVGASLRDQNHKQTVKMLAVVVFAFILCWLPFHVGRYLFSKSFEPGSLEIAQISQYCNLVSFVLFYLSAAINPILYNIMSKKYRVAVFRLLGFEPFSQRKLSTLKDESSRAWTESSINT

[3] = target: T3, Growth hormone secretagogue receptor type 1 (Homo sapiens, UniProt Q92847, F220A); assay: Inverse agonist activity at human ghrelin receptor Phe5:12Ala(Phe220) mutant expressed in african green monkey COS7 cells assessed as inhibition of constitutively stimulated inositol phosphate accumulation; type: functional, cell-based, COS-7
Outline: as §1

[4] = target: T4, Growth hormone secretagogue receptor type 1 (Homo sapiens, UniProt Q92847, S217A); assay: Inverse agonist activity at human ghrelin receptor Ser5:09Ala(Ser217) mutant expressed in african green monkey COS7 cells assessed as inhibition of constitutively stimulated inositol phosphate accumulation; type: functional, cell-based, COS-7
Outline: as §1

[5] = target: T2, Growth hormone secretagogue receptor type 1; assay: Displacement of [35S]MK677 from human ghrelin receptor expressed in african green monkey COS7 cells; type: cell-based, COS-7
Target sequence in this assay (Q92847 whole entry): as above

[6] = target: T5, Growth hormone secretagogue receptor type 1 (Homo sapiens, UniProt Q92847, Q120A); assay: Inverse agonist activity at human ghrelin receptor Gln3:05Ala(Gln120) mutant expressed in african green monkey COS7 cells assessed as inhibition of constitutively stimulated inositol phosphate accumulation; type: functional, cell-based, COS-7
Outline: as §1

[7] = target: T6, Growth hormone secretagogue receptor type 1 (Homo sapiens, UniProt Q92847, R283Q); assay: Inverse agonist activity at human ghrelin receptor Arg6:20Gln(Arg283) mutant expressed in african green monkey COS7 cells assessed as inhibition of constitutively stimulated inositol phosphate accumulation; type: functional, cell-based, COS-7
Outline: as §1

[8] = target: T7, Growth hormone secretagogue receptor type 1 (Homo sapiens, UniProt Q92847, M213A); assay: Inverse agonist activity at human ghrelin receptor Met5:05Ala(Met213) mutant expressed in african green monkey COS7 cells assessed as inhibition of constitutively stimulated inositol phosphate accumulation; type: functional, cell-based, COS-7
Outline: as §1

[9] = target: T2, Growth hormone secretagogue receptor type 1; assay: Inverse agonist activity at human ghrelin receptor Phe7:06Leu(Phe306) mutant expressed in african green monkey COS7 cells assessed as inhibition of constitutively stimulated inositol phosphate accumulation; type: functional, cell-based; conditions: cos-7
Outline: as §1
Target sequence in this assay (Q92847 whole entry, looked up): as the sequence (Q92847 whole entry) above

[10] = target: T8, Growth hormone secretagogue receptor type 1 (Homo sapiens, UniProt Q92847, N305A); assay: Inverse agonist activity at human ghrelin receptor Asn7:02Ala(Asn305) mutant expressed in african green monkey COS7 cells assessed as inhibition of constitutively stimulated inositol phosphate accumulation; type: functional, cell-based, COS-7
Outline: as §1

[11] = target: T9, Growth hormone secretagogue receptor type 1 (Homo sapiens, UniProt Q92847, V216A); assay: Inverse agonist activity at human ghrelin receptor Val5:08Ala(Val216) mutant expressed in african green monkey COS7 cells assessed as inhibition of constitutively stimulated inositol phosphate accumulation; type: functional, cell-based, COS-7
Outline: as §1

[12] = target: T10, Growth hormone secretagogue receptor type 1 (Homo sapiens, UniProt Q92847, F312A); assay: Inverse agonist activity at human ghrelin receptor Phe7:09Ala(Phe312) mutant expressed in african green monkey COS7 cells assessed as inhibition of constitutively stimulated inositol phosphate accumulation; type: functional, cell-based, COS-7
Outline: as §1

[13] = target: T11, Growth hormone secretagogue receptor type 1 (Homo sapiens, UniProt Q92847, I178A); assay: Agonist activity at human ghrelin receptor Ile4:20Ala(Ile178) mutant expressed in african green monkey COS7 cells assessed as stimulation of constitutively stimulated inositol phosphate accumulation
[14] = target: T2, Growth hormone secretagogue receptor type 1; assay: Inverse agonist activity at human ghrelin receptor expressed in african green monkey COS7 cells assessed as constitutively stimulated inositol phosphate accumulation; type: functional, cell-based, COS-7
Target sequence in this assay (Q92847 whole entry): as above

[15] = target: T2, Growth hormone secretagogue receptor type 1; assay: Agonist activity at human ghrelin receptor Asp2:20Asn(Asp99) mutant expressed in african green monkey COS7 cells assessed as inhibition of inositol phosphate accumulation; type: functional, cell-based; conditions: cos-7
Outline: as §1
Target sequence in this assay (Q92847 whole entry, looked up): as the sequence (Q92847 whole entry) above

[16] = target: T12, Growth hormone secretagogue receptor type 1 (Homo sapiens, UniProt Q92847, D99K); assay: Agonist activity at human ghrelin receptor Asp2:20Lys(Asp99) mutant expressed in african green monkey COS7 cells assessed as inhibition of inositol phosphate accumulation; type: functional, cell-based, COS-7
Outline: as §1

[17] = target: T13, Growth hormone secretagogue receptor type 1 (Homo sapiens, UniProt Q92847, S174A); assay: Inverse agonist activity at human ghrelin receptor Ser4:16Ala(Ser174) mutant expressed in african green monkey COS7 cells assessed as inhibition of constitutively stimulated inositol phosphate accumulation; type: functional, cell-based, COS-7
Outline: as §1

[18] = target: T14, Growth hormone secretagogue receptor type 1 (Homo sapiens, UniProt Q92847, S123A); assay: Inverse agonist activity at human ghrelin receptor Ser3:08Ala(Ser123) mutant expressed in african green monkey COS7 cells assessed as inhibition of constitutively stimulated inositol phosphate accumulation; type: functional, cell-based, COS-7
Outline: as §1

[19] = target: T15, Growth hormone secretagogue receptor type 1 (Homo sapiens, UniProt Q92847, E124Q); assay: Inverse agonist activity at human ghrelin receptor Glu3:09Gln(Glu124) mutant expressed in african green monkey COS7 cells assessed as inhibition of constitutively stimulated inositol phosphate accumulation; type: functional, cell-based, COS-7
Outline: as §1

[20] = target: T7, Growth hormone secretagogue receptor type 1; assay: Agonist activity at human ghrelin receptor Met5:05Ala(Met213) mutant expressed in african green monkey COS7 cells assessed as stimulation of constitutively stimulated inositol phosphate accumulation; type: functional, cell-based, COS-7
Outline: (§2)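 COS-7 cells transiently transfected (calcium phosphate with chloroquine, cDNA amount giving maximal basal signaling, 20 μg/75 cm2). After 1 day, labeled 24 h with 5 μCi myo-[3H]inositol. Washed in HEPES buffer pH 7.4, preincubated 30 min at 37 °C with 10 mM LiCl, then exposed to peptide concentrations for 45 min at 37 °C. Formic acid extraction, anion-exchange purification. Duplicate determinations. EC50 by nonlinear regression.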

[21] = target: T13, Growth hormone secretagogue receptor type 1; assay: Agonist activity at human ghrelin receptor Ser4:16Ala(Ser174) mutant expressed in african green monkey COS7 cells assessed as stimulation of constitutively stimulated inositol phosphate accumulation; type: functional, cell-based, COS-7
Outline: as §2

[22] = target: T5, Growth hormone secretagogue receptor type 1; assay: Agonist activity at human ghrelin receptor Gln3:05Ala(Gln120) mutant expressed in african green monkey COS7 cells assessed as stimulation of constitutively stimulated inositol phosphate accumulation; type: functional, cell-based, COS-7
Outline: as §2

[23] = target: T2, Growth hormone secretagogue receptor type 1; assay: Agonist activity at human ghrelin receptor Phe7:06Leu(Phe306) mutant expressed in african green monkey COS7 cells assessed as stimulation of constitutively stimulated inositol phosphate accumulation; type: functional, cell-based; conditions: cos-7
Outline: as §2
Target sequence in this assay (Q92847 whole entry, looked up): as the sequence (Q92847 whole entry) above

[24] = target: T8, Growth hormone secretagogue receptor type 1; assay: Agonist activity at human ghrelin receptor Asn7:02Ala(Asn305) mutant expressed in african green monkey COS7 cells assessed as stimulation of constitutively stimulated inositol phosphate accumulation; type: functional, cell-based, COS-7
Outline: as §2

[25] = target: T3, Growth hormone secretagogue receptor type 1; assay: Agonist activity at human ghrelin receptor Phe5:12Ala(Phe220) mutant expressed in african green monkey COS7 cells assessed as stimulation of constitutively stimulated inositol phosphate accumulation; type: functional, cell-based, COS-7
Outline: as §2

[26] = target: T14, Growth hormone secretagogue receptor type 1; assay: Inverse agonist activity at human ghrelin receptor Ser3:08Ala(Ser123) mutant expressed in african green monkey COS7 cells assessed as inhibition of constitutively stimulated inositol phosphate accumulation
[27] = target: T2, Growth hormone secretagogue receptor type 1; assay: Agonist activity at human wild type ghrelin receptor expressed in african green monkey COS7 cells assessed as stimulation of constitutively stimulated inositol phosphate accumulation; type: functional, cell-based, COS-7
Outline: as §2
Target sequence in this assay (Q92847 whole entry): as above

[28] = target: T11, Growth hormone secretagogue receptor type 1; assay: Agonist activity at human ghrelin receptor Ile4:20Ala(Ile178) mutant expressed in african green monkey COS7 cells assessed as stimulation of constitutively stimulated inositol phosphate accumulation; type: functional, cell-based, COS-7
Outline: as §2

[29] = target: T12, Growth hormone secretagogue receptor type 1; assay: Agonist activity at human ghrelin receptor Asp2:20Lys(Asp99) mutant expressed in african green monkey COS7 cells assessed as stimulation of constitutively stimulated inositol phosphate accumulation; type: functional, cell-based, COS-7
Outline: as §2

[30] = target: Growth hormone secretagogue receptor type 1 (Homo sapiens, UniProt Q92847, F279A); assay: Agonist activity at human ghrelin receptor Phe6:16Ala(Phe279) mutant expressed in african green monkey COS7 cells assessed as stimulation of constitutively stimulated inositol phosphate accumulation; type: functional, cell-based, COS-7
Outline: as §2

[31] = target: T15, Growth hormone secretagogue receptor type 1; assay: Agonist activity at human ghrelin receptor Glu3:09Gln(Glu124) mutant expressed in african green monkey COS7 cells assessed as stimulation of constitutively stimulated inositol phosphate accumulation; type: functional, cell-based, COS-7
Outline: as §2

[32] = target: T9, Growth hormone secretagogue receptor type 1; assay: Agonist activity at human ghrelin receptor Val5:08Ala(Val216) mutant expressed in african green monkey COS7 cells assessed as stimulation of constitutively stimulated inositol phosphate accumulation; type: functional, cell-based, COS-7
Outline: as §2

[33] = target: T4, Growth hormone secretagogue receptor type 1; assay: Agonist activity at human ghrelin receptor Ser5:09Ala(Ser217) mutant expressed in african green monkey COS7 cells assessed as stimulation of constitutively stimulated inositol phosphate accumulation; type: functional, cell-based, COS-7
Outline: as §2

[34] = target: T2, Growth hormone secretagogue receptor type 1; assay: Agonist activity at human ghrelin receptor Asp2:20Asn(Asp99) mutant expressed in african green monkey COS7 cells assessed as stimulation of constitutively stimulated inositol phosphate accumulation; type: functional, cell-based; conditions: cos-7
Outline: as §2
Target sequence in this assay (Q92847 whole entry, looked up): as the sequence (Q92847 whole entry) above

[35] = target: T10, Growth hormone secretagogue receptor type 1; assay: Agonist activity at human ghrelin receptor Phe7:09Ala(Phe312) mutant expressed in african green monkey COS7 cells assessed as stimulation of constitutively stimulated inositol phosphate accumulation; type: functional, cell-based, COS-7
Outline: as §2

[36] = target: T1, Growth hormone secretagogue receptor type 1; assay: Agonist activity at human ghrelin receptor Phe3:04Ser(phe119) mutant expressed in african green monkey COS7 cells assessed as stimulation of constitutively stimulated inositol phosphate accumulation; type: functional, cell-based, COS-7
Outline: as §2

[37] = target: T6, Growth hormone secretagogue receptor type 1; assay: Agonist activity at human ghrelin receptor Arg6:20Gln(Arg283) mutant expressed in african green monkey COS7 cells assessed as stimulation of constitutively stimulated inositol phosphate accumulation; type: functional, cell-based, COS-7
Outline: as §2

T10 sequence (Q92847 whole entry F312A): as the sequence (Q92847 whole entry) above, with F312A counted along it
T3 sequence (Q92847 whole entry F220A): as the sequence (Q92847 whole entry) above, with F220A counted along it
T4 sequence (Q92847 whole entry S217A): as the sequence (Q92847 whole entry) above, with S217A counted along it
T7 sequence (Q92847 whole entry M213A): as the sequence (Q92847 whole entry) above, with M213A counted along it
T12 sequence (Q92847 whole entry D99K): as the sequence (Q92847 whole entry) above, with D99K counted along it
T1 sequence (Q92847 whole entry F119S): as the sequence (Q92847 whole entry) above, with F119S counted along it
T5 sequence (Q92847 whole entry Q120A): as the sequence (Q92847 whole entry) above, with Q120A counted along it
T13 sequence (Q92847 whole entry S174A): as the sequence (Q92847 whole entry) above, with S174A counted along it
T14 sequence (Q92847 whole entry S123A): as the sequence (Q92847 whole entry) above, with S123A counted along it
T9 sequence (Q92847 whole entry V216A): as the sequence (Q92847 whole entry) above, with V216A counted along it
T11 sequence (Q92847 whole entry I178A): as the sequence (Q92847 whole entry) above, with I178A counted along it
T15 sequence (Q92847 whole entry E124Q): as the sequence (Q92847 whole entry) above, with E124Q counted along it
T8 sequence (Q92847 whole entry N305A): as the sequence (Q92847 whole entry) above, with N305A counted along it
T6 sequence (Q92847 whole entry R283Q): as the sequence (Q92847 whole entry) above, with R283Q counted along it
Sequence of Growth hormone secretagogue receptor type 1 (Homo sapiens, UniProt Q92847, F279A) (Q92847 whole entry F279A): as the sequence (Q92847 whole entry) above, with F279A counted along it

`CC(C)C[C@H](NC(=O)[C@H](CC(C)C)NC(=O)[C@@H](Cc1c[nH]c2ccccc12)NC(=O)[C@H](Cc1ccccc1)NC(=O)[C@@H](Cc1c[nH]c2ccccc12)NC(=O)[C@@H](N)CCCCN)C(N)=O` was tested, and the EC50 [1] was 60 nM, the IC50 [2] was 32 nM and the IC50 [3] was 19 nM. For the same compound, the IC50 [4] was 83 nM, the IC50 [5] was 13 nM and the IC50 [6] was over 1000 nM. For the same compound, the IC50 [7] was over 1000 nM, the IC50 [8] was 29 nM and the IC50 [9] was over 1000 nM. It also gave an IC50 [10] of 61 nM, an IC50 [11] of 27 nM and an IC50 [12] of over 1000 nM. It also gave an EC50 [13] of 43 nM, an IC50 [14] of 36 nM and an IC50 [15] of over 1000 nM. For the same compound, the IC50 [16] was over 1000 nM, the IC50 [17] was 2.6 nM and the IC50 [18] was 21 nM. For the same compound, the IC50 [19] was over 1000 nM.

Compound `CC(C)C[C@H](NC(=O)[C@H](CC(C)C)NC(=O)[C@@H](Cc1c[nH]c2ccccc12)NC(=O)[C@H](Cc1ccccc1)NC(=O)[C@@H](Cc1c[nH]c2ccccc12)NC(=O)[C@@H](CCCNC(=N)N)NC(=O)[C@H]1CCCN1C(=O)[C@@H](N)CC(=O)O)C(N)=O` has an IC50 [5] of 210 nM and an IC50 [14] of 112 nM.

`CC(C)C[C@H](NC(=O)[C@H](CC(C)C)NC(=O)[C@@H](Cc1c[nH]c2ccccc12)NC(=O)[C@H](Cc1ccccc1)NC(=O)[C@@H](Cc1c[nH]c2ccccc12)NC(=O)[C@H](C)N)C(N)=O` was tested, and the IC50 [20] was 0.35 nM, the IC50 [5] was 53 nM and the IC50 [21] was 6.1 nM. It also gave an IC50 [22] of over 1000 nM, an IC50 [23] of 81 nM and an IC50 [24] of 15 nM. The IC50 [25] was over 1000 nM, the IC50 [26] was 28 nM and the IC50 [27] was 15 nM. The IC50 [28] was 160 nM, the IC50 [29] was over 1000 nM and the IC50 [30] was over 1000 nM. It also gave an IC50 [31] of over 1000 nM, an IC50 [14] of 15 nM and an IC50 [32] of over 1000 nM. It also gave an IC50 [33] of 14 nM, an IC50 [34] of over 1000 nM and an IC50 [35] of over 1000 nM. The IC50 [36] was 41 nM and the IC50 [37] was over 1000 nM.
